The full list was thinned out, with hits kept by preference.
PGC1a Ac signal = raises PGC1a acetylation signal in U2OS cells. U2OS PGC1a acetylation AlphaScreen, overnight. activation, % at 15.6 µM. 350,000 compounds, 0.21% hits. AID 651723;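 active = every replicate reaching activation of at least 50%, whatever the mean replicate activation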;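 note: hits raise the AlphaScreen acetylation signal above neutral controls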
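System – flag-PGC1a/GCN5 U2OS cells · Quantity – 7000 U2OS cells per well · Signal – AlphaScreen proximity luminescence, anti-acetyl-lysine antibody · Schedule – overnight compound treatment, 37 °C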
* hit, by the source's call.

SMILES	PGC1a Ac signal
CCOc1ccccc1OCCn1nnc2ccccc21	53.2*
Cc1ccc(N2CCN(CC(O)COC3CCCCC3)CC2)cc1 (stereo unspecified)	82.0*
Cc1cccc(-c2ccc(C3[C@@H]4CN(Cc5cccc(F)c5)C[C@H]3N4)cc2)c1 (stereo partly specified)	59.4*
Cc1noc(/C=C/N(C)C)c1S(=O)(=O)N(C)CC(=O)NC1CCCCC1	-43.2
Cc1cc(C(=O)NNC(=S)NCc2ccccc2)no1	-44.5
COc1ccc(OC)c(NC(=O)C2C(C(=O)O)C3(Cl)C(Cl)=C(Cl)C2(Cl)C3(Cl)Cl)c1 (stereo unspecified)	-41.7
COCCCNC(=O)c1ccc(CSCc2ccc(C)cc2)o1	-46.1
S=c1[nH]nc(-c2cc(-c3ccccc3)n[nH]2)n1/N=C/C(Br)=C/c1ccccc1	241.4*
C[C@H]1CN([C@@H](C)CO)C(=O)Cc2cc(NC(=O)Nc3ccccc3)ccc2O[C@@H]1CN(C)Cc1ccccc1	-50.0
C=CCSc1nccc(-c2cc(Cl)sc2Cl)n1	50.6*
C[C@@H]1CN([C@H](C)CO)C(=O)CCCn2nncc2CO[C@H]1CN(C)S(=O)(=O)c1cn(C)cn1	-105.5
COC(=O)C1=NN(C(=O)c2ccccc2)C(O)(c2ccc([N+](=O)[O-])cc2)C1 (stereo unspecified)	115.4*
CSc1cccc(N2CC(C(=O)NCCN3C(=O)S/C(=C\c4cccnc4)C3=O)CC2=O)c1 (stereo unspecified)	-75.2
O=C(Nc1ccccc1N1CCOCC1)C1(c2ccc(Cl)cc2)CCC1	-40.7
CC(=O)Nc1nc(C)c(Oc2ccc(Cl)cc2)c(=O)[nH]1	-45.0
FC(F)(F)c1ccc(Cl)c(-n2c(-c3cc(-c4ccco4)[nH]n3)n[nH]c2=S)c1	-43.5
O=C(c1ccc2ccccc2c1)N1CCCC1	-45.9
C[C@H]1CN([C@@H](C)CO)C(=O)c2cc(C#Cc3ccccc3)cnc2O[C@@H]1CN(C)C(=O)c1ccccc1F	-45.9
Cc1ccccc1NC(=O)CC1c2ccccc2CC(C)(C)N1C (stereo unspecified)	-82.6
CC1=C(C(N)=O)C(c2ccccc2)n2nc(-c3ccncc3)nc2N1 (stereo unspecified)	59.8*
CCOC(=O)NC(=O)CSc1nnnn1-c1ccc(C)cc1	-93.5
COCC(=O)N1C[C@@H](C)[C@@H](OC)CN(C)C(=O)c2ccc(NC(=O)c3cnccn3)cc2OC[C@@H]1C	-60.6
COc1cccc(C(=O)N/N=C/C(Br)=C/c2ccccc2)c1	100.9*
CCOC(=O)CN1C(=O)C(Sc2n[nH]c(-c3ccc(C)cc3)n2)CCc2ccccc21 (stereo unspecified)	58.5*
O=C(CSc1ccsc1[N+](=O)[O-])NCCc1ccc(Cl)cc1	68.4*
SMILES	PGC1a Ac signal
CC(C)C12CN3CC(C(C)C)(CN(C1)C3c1ccc3c(c1)OCO3)C2=O (stereo unspecified)	79.8*
CCCc1cc(=O)oc2cc(C)cc(O)c12	-42.9
O=c1[nH]c(=O)c2[nH]c(=S)[nH]c2[nH]1	-60.4
Nc1ccc2c(c1)C(=O)C(=O)c1ccccc1-2	-106.9
COc1ccc(F)cc1CN1CCN(CC(=O)N2CCc3ccccc32)CC1	-43.9
CCOC(=O)C1CN(S(=O)(=O)c2ccc(C)cc2)c2cc(S(=O)(=O)CC)ccc2O1 (stereo unspecified)	53.6*
O=C1/C(=C/c2ccncc2)CCC/C1=C\c1ccncc1	-77.8
CCCCCCCCCCCCS[C@H]1CS(=O)(=O)C[C@@H]1O	-43.3
COc1cc(CCC(=O)Nc2cc(C)cc(C)c2)cc(OC)c1OC	-44.6
CN(C)S(=O)(=O)c1cc(NC(=O)CN2CCc3ccccc32)ccc1Cl	-74.6
O=C(COC(=O)Cc1ccc(S(=O)(=O)N2CCOCC2)s1)NCCc1ccccc1	-40.7
COc1ccc(C2c3c(oc4ccccc4c3=O)C(=O)N2CCN2CCOCC2)cc1OC (stereo unspecified)	-46.2
CCN(CCCNC(=O)CN(C)S(=O)(=O)c1cccc2nsnc12)c1ccccc1	88.6*
O=C(Nc1ccc(C(F)(F)F)cc1)N1C[C@@H]2N[C@H](C1)C2c1ccc(-c2ccccc2)cc1 (stereo partly specified)	-43.1
O=c1[nH][nH]c(-c2ccccc2)c1C=Nc1ccccc1Cl	-41.2
O=C(COc1ccc(Cl)cc1Cl)NCCCN1CCOCC1	-40.9
Cc1noc(C)c1NC(=O)N[C@H]1C=C[C@H](CC(=O)NCc2ccc(Cl)c(Cl)c2)O[C@H]1CO	-49.2
N#Cc1cc(Oc2cccc3cccnc23)c(-n2nnc3ccccc32)cc1C#N	138.7*
Cc1ccccc1-c1nc(SCc2ccccn2)c2c(=O)n(C)c(=O)n(C)c2n1	-49.7
Nc1[nH]ncc1N=Nc1ccc(Cl)cc1	65.3*
CCc1ccc(NC(=O)C2CC=CCC2C(=O)O)cc1 (stereo unspecified)	82.1*
Cc1oc2c(c1C(=O)c1ccccc1)C(=O)C(=O)c1ccccc1-2	-65.7
CN(c1cc2c(c3c1ccn3C)C1CCC2C1)C1CCCCC1 (stereo unspecified)	-78.1
O=C(Nc1ccccc1-c1ccccc1)NC1CC2CCCC(C1)N2Cc1ccc(F)cc1 (stereo unspecified)	-42.2
O=C(CC1SC(=Nc2ccc3c(c2)OCCO3)NC1=O)Nc1ccc(F)cc1F (stereo unspecified)	188.6*
SMILES	PGC1a Ac signal
O=C(Nc1ccc(C(F)(F)F)cc1)N1C[C@@H]2N[C@H](C1)C2c1ccc(/C=C/c2ccccc2)cc1 (stereo partly specified)	-73.5
Oc1ccc(-c2nnc(-c3ccc(O)cc3)nn2)cc1	74.4*
COc1cccc(-c2nn(-c3ccccc3)cc2CN(C)C(C)c2ccncn2)c1 (stereo unspecified)	-41.4
COc1ccc(CN(Cc2cccn2C)S(=O)(=O)c2ccccc2)cc1	-74.3
COc1cccc(N2C(=O)CC(N3CCC(c4nc5ccccc5[nH]4)CC3)C2=O)c1 (stereo unspecified)	57.9*
Cc1ccc(-c2nn(C)c(=O)c3ccccc23)cc1S(=O)(=O)NCCN(C)C	-42.4
COc1ccc(C#Cc2cnc3c(c2)C(=O)N([C@H](C)CO)C[C@H](C)[C@H](CN(C)S(=O)(=O)c2cccs2)O3)cc1OC	61.2*
O=C(c1ccc(CN2CCOCC2)cc1)N1CCN(Cc2ccccc2)CC1	-43.2
O=[N+]([O-])c1cc(-c2nnc(Nc3ccc(O)cc3)c3ccccc23)ccc1N1CCOCC1	129.1*
O=C(O)CCC(NC(=S)Nc1ccccc1)C(=O)O (stereo unspecified)	-73.1
S=c1[nH]nc(-c2ccco2)n1/N=C/C(Cl)=C/c1ccccc1	65.2*
CCOC(=O)c1oc2ccc(S(=O)(=O)N3CCC(C)CC3)cc2c1C	-43.2
O=C(O)CSCC(=O)NCc1ccc(Cl)cc1Cl	-41.2
O=C(NCc1cccnc1)/C(=C\c1ccc(-c2ccc(Cl)c(Cl)c2)o1)S(=O)(=O)c1ccccc1	-59.2
Cc1cc(C)c(S(=O)(=O)Nc2ccccc2-c2ccccc2)c(C)c1	79.4*
CC(C)(C)c1ccc(OCC(=O)NNC(=O)Nc2ccccc2)cc1	-43.2
COc1ccc(-n2c(=O)c3c4c(sc3n3c(=S)[nH]nc23)CCC4)cc1	234.3*
COc1ccc(-c2[nH]ncc2-c2ccc3c(c2)OCCO3)c(O)c1	-53.1
COc1cccc(CN2CCC(CO)(CC3CCCCO3)CC2)c1 (stereo unspecified)	-99.9
Cc1cc(N2CCN(C)CC2)nc2ccc(NC(=S)N3CCN(c4cccc(Cl)c4)CC3)cc12	-47.6
COc1ccc(CCNCc2ccc(-c3ccccc3)cc2)cc1OC	-44.9
